The test system of one experiment is T98G. As to the kind of experiment: Cytotoxicity in human T98G cells assessed as reduction in cell viability incubated for 48 hrs by CCK8 assay. Format: cell-based. An outline of the steps: (§1)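 Exponentially growing cells, routinely kept in DMEM or RPMI1640 (line-dependent) with 10% FBS, penicillin/streptomycin at 37 °C and 5% CO₂, were seeded at 1.0 × 10⁴ cells/well in triplicate. The next day they were treated at 1.25–20 μM for 48 h. CCK-8 reagent was then added for 1 h and absorbance read at 450 nm. Controls received medium with 0.5% (v/v) DMSO.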
In general terms: Formazan colour is commonly taken as a measure of viable cells.

Another experiment relates to MCF7. As to the kind of experiment: Cytotoxicity in human MCF7 cells assessed as reduction in cell viability incubated for 48 hrs by CCK8 assay. It is filed as functional, cell-based. To be noted: MCF7, 48 h. In short, it runs like this: as §1
A further experiment relates to HepG2. In words: Cytotoxicity in human HepG2 cells assessed as reduction in cell viability incubated for 48 hrs by CCK8 assay. Format: functional, cell-based. The note with it: HepG2, 48 h. An outline of the steps: as §1
The test system of another experiment is Hep 3B2. In words: Cytotoxicity in human Hep3B cells assessed as reduction in cell viability incubated for 48 hrs by CCK8 assay. Format: functional, cell-based. An outline of the steps:
as §1

A further experiment deals with HeLa. As to the kind of experiment: Cytotoxicity in human HeLa cells assessed as reduction in cell viability incubated for 48 hrs by CCK8 assay. It is filed as functional, cell-based. An outline of the steps: as §1
The test system of a further experiment is MDA-MB-231. In words: Cytotoxicity in human MDA-MB-231 cells assessed as reduction in cell viability incubated for 48 hrs by CCK8 assay. Format: functional, cell-based. To be noted: MDA-MB-231, 48 h. In short, it runs like this:
as §1

Consider eight compounds from ChEMBL document CHEMBL4316635, “Synthesis, Structure Revision, and Cytotoxicity of Nocarbenzoxazole G” (J Nat Prod, 2019).

By IC50 is commonly meant the concentration at which inhibition is half-maximal. `OCc1ccc2oc(-c3ccc4cc(O)ccc4c3)nc2c1`: the IC50 with T98G was greater than 20 µM; with MCF7 it was greater than 20 µM; in the experiment with HepG2, greater than 20 µM; in the experiment on Hep 3B2, greater than 20 µM; in the experiment with HeLa, 0.56 µM; in the experiment with MDA-MB-231 it was greater than 20 µM.

Regarding `OCc1ccc2oc(-c3ccc(O)c(Cl)c3)nc2c1`, the IC50 in the experiment on T98G was greater than 20 µM; in the experiment on MCF7, greater than 20 µM; with HepG2 it was greater than 20 µM; in the experiment on Hep 3B2, greater than 20 µM; in the experiment with HeLa it was 11 µM; with MDA-MB-231 it was greater than 20 µM.

As to `OCc1ccc2oc(-c3ccc(O)cc3)nc2c1`, the IC50 with T98G was greater than 20 µM; in the experiment on MCF7 it was greater than 20 µM; in the experiment with HepG2, greater than 20 µM; with Hep 3B2, greater than 20 µM; in the experiment with HeLa, 4.7 µM; in the experiment with MDA-MB-231, greater than 20 µM.

For the compound `COc1cc(O)ccc1-c1nc2cc(CO)ccc2o1`, the IC50 with T98G is greater than 20 µM; in the experiment with MCF7, greater than 20 µM; in the experiment with HepG2, greater than 20 µM; with Hep 3B2, greater than 20 µM; in the experiment with HeLa, 2.9 µM; in the experiment with MDA-MB-231, greater than 20 µM.

Consider `OCc1ccc2oc(-c3ccc(Cl)cc3)nc2c1`, for which the 50% inhibitory concentration (IC50) with T98G was greater than 20 µM; in the experiment with MCF7, greater than 20 µM; with HepG2, greater than 20 µM; in the experiment with Hep 3B2, greater than 20 µM; in the experiment with HeLa, 16 µM; in the experiment on MDA-MB-231 it was greater than 20 µM.

With `COc1cc(-c2nc3cc(CO)ccc3o2)ccc1O`, the IC50 with T98G is greater than 20 µM; with MCF7 it was greater than 20 µM; in the experiment on HepG2, greater than 20 µM; in the experiment on Hep 3B2, greater than 20 µM; with HeLa, 5.7 µM; in the experiment on MDA-MB-231, greater than 20 µM.

For `Cc1cc(-c2nc3cc(CO)ccc3o2)cc(C)c1N`, the half-inhibitory concentration (IC50) was greater than 20 µM in the experiment with T98G; greater than 20 µM with MCF7; greater than 20 µM with HepG2; greater than 20 µM in the experiment on Hep 3B2; 19 µM with HeLa; greater than 20 µM in the experiment with MDA-MB-231.

With `OCc1ccc2oc(-c3ccc4[nH]ccc4c3)nc2c1`, the IC50 in the experiment on T98G is greater than 20 µM; in the experiment on MCF7, greater than 20 µM; with HepG2, greater than 20 µM; in the experiment with Hep 3B2 it was greater than 20 µM; with HeLa, 8.9 µM; in the experiment on MDA-MB-231 it was greater than 20 µM.
